Measured values from different studies.
Each line is one published result; the experiments were not run side by side. pIC50: −log10 of the molar value.
Cell line: MDA-MB-231
Read-out: cell growth or viability

`O=C1c2ccccc2-c2c3c(cc4ccnc1c24)OCO3` gave a pIC50 of 4.31 (MTT; 75 h).
`CC(C)=C[C@H]1C[C@H](C)[C@]2(CC[C@]3(C)C[C@H]4[C@H](C(=O)C[C@@]4(C)O)/C(C=O)=C\C[C@H]32)O1` has a pIC50 of 7.24.
`[C-]#[O+].[C-]#[O+].[C-]#[O+].[C-]#[O+].[C-]#[O+].[C-]#[O+].[C-]#[O+].[C-]#[O+].[C-]#[O+].[C-]#[O+].[Mn].[Mn]` has a pIC50 of 4.60 (MTT; 48 h).
`N.N.[Cl][Pt][Cl]` has a pIC50 of less than 4.00 (MTT).
`CCOP1(=O)CC=Cc2cc(N)ccc2O1` (stereo not drawn) gave an Emax of 10 to 15% (MTT; 72 h).
The pIC50 of `COc1c(C)c2c(c(O)c1C/C=C(\C)CCC(=O)O)C(=O)OC2` is reported as 5.92.
`COc1ccc(NC(=O)Nc2ccc3c(c2)C=CCP(=O)(O)O3)cc1` has an Emax of 50% (MTT; 72 h).
`C=CCNC1=C2C[C@@H](C)C[C@H](OC)[C@H](O)[C@@H](C)/C=C(\C)[C@H](OC(N)=O)[C@@H](OC)/C=C\C=C(/C)C(=O)NC(=CC1=O)C2=O` gave a pIC50 of 4.71 (72 h).
`CC[C@H](C)[C@@H]([C@@H](CC(=O)N1CCC[C@H]1[C@H](OC)[C@@H](C)C(=O)N[C@H](C)[C@@H](O)c1ccccc1)OC)N(C)C(=O)[C@@H](NC(=O)[C@@H](NC)C(C)C)C(C)C` gave a pIC50 of 8.08 (CCK-8).
For `CC[C@H](C)[C@@H]([C@@H](CC(=O)N1CCC[C@H]1[C@H](OC)[C@@H](C)C(=O)N[C@H](C)[C@@H](O)c1ccccc1)OC)N(C)C(=O)[C@@H](NC(=O)[C@H](C(C)C)N(C)C(=O)OCc1ccc(NC(=O)[C@H](CCCNC(N)=O)NC(=O)[C@@H](NC(=O)CCOCCOCCOCCOCCC(=O)N[C@@H]2CSSC[C@H](C(=O)O)NC(=O)CNC(=O)[C@@H](CCCNC(=N)N)NC(=O)CNC(=O)[C@@H](C(C)C)NC(=O)CNC(=O)[C@@H](C)NC(=O)[C@@H](CCCNC(=N)N)NC2=O)C(C)C)cc1)C(C)C`, the pIC50 was 6.92 (resazurin; 24 h).
`CC(=O)N[C@H]1[C@@H](O[C@@H]2O[C@H](C[C@@H](O)[C@H]3O[C@@H](n4ccc(=O)[nH]c4=O)[C@H](O)[C@@H]3O)[C@H](O)[C@H](O)[C@H]2NC(=O)/C=C/CCCCCCCCCC(C)C)O[C@H](CO)[C@@H](O)[C@@H]1O` has a pIC50 of 6.77 (WST-1).
The pIC50 of `N.N.[Cl][Pt][Cl]` is reported as 4.40 (MTT; 48 h).
